The values that follow come from publication PMC3180826 (ACS chemical neuroscience, 2010).

Numbering of substitutions follows the chain as printed.

Assay [1] addresses T1, M2 (Homo sapiens, UniProt P08172).
T1 sequence (P08172 1-466): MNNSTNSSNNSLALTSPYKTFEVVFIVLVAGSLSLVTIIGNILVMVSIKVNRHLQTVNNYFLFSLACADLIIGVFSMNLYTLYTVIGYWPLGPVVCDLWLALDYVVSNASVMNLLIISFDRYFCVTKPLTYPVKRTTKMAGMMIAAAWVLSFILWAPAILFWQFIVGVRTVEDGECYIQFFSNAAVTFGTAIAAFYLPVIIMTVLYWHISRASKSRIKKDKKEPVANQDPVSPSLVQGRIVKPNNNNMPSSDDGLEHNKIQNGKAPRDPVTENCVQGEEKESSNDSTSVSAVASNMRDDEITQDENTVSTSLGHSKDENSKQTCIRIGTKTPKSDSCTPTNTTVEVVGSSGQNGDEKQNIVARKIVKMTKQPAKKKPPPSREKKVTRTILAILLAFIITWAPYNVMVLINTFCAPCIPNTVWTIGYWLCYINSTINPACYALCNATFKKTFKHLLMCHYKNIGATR
In words: [3H]-NMS competition binding, M2 CHO membranes. As to conditions: concentrations well above those required to fully activate M1.

Assay [2] has as its target T2, rM1 E401H (Rattus norvegicus, UniProt P08482, E401H).
T2 sequence (P08482 1-460 E401H): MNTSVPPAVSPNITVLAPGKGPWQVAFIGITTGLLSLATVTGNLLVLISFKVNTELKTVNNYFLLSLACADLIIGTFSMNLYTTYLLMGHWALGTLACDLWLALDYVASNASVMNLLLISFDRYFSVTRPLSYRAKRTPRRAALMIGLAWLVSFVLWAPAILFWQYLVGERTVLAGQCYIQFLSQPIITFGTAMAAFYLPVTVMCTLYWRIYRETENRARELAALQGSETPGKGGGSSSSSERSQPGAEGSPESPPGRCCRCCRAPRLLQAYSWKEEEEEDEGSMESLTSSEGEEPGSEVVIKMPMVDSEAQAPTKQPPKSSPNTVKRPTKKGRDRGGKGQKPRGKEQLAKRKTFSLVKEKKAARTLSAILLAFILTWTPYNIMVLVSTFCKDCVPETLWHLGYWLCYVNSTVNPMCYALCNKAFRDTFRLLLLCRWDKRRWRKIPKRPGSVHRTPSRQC
In words: Calcium mobilization, rM1 E401H mutant CHO-K1 cells. The assay is classed as cell-based. In outline: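 CHO-K1 cells were transiently transfected overnight at 37 °C with 10 μg of mutant rat M1 cDNA in pcDNA3.1+ using Fugene 6, then plated for the calcium assay. They were loaded with 2 μM Fluo-4 AM for 1 h at 37 °C in HEPES/probenecid-buffered HBSS, pH 7.4. Test compound dose–response series were added at 19 s. Calcium mobilization was measured as fluorescence increase over basal.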
For orientation: Calcium flux is commonly read through the fluorescence of an indicator in the cells.

The target in assay [3] is T3, M1 (Rattus norvegicus, UniProt P08482).
T3 sequence (P08482 1-460): T2 sequence (P08482 1-460 E401H) with H401E
The assay is described as follows: [3H]-NMS competition binding, M1 CHO membranes. Particulars: concentrations well above those required to fully activate M1.

The target of assay [4] is T4, rM1 EE397/401DD (Rattus norvegicus, UniProt P08482, E397D/E401D).
T4 sequence (P08482 1-460 E397D/E401D): T2 sequence (P08482 1-460 E401H) with E397D, H401D
In words: Calcium mobilization, rM1 EE397/401DD double mutant CHO-K1 cells. The assay is classed as cell-based. Particulars: compared with wt rM1 and triple mutant.

In assay [5] the target is T5, M4 (Rattus norvegicus, UniProt P08485).
T5 sequence (P08485 1-478): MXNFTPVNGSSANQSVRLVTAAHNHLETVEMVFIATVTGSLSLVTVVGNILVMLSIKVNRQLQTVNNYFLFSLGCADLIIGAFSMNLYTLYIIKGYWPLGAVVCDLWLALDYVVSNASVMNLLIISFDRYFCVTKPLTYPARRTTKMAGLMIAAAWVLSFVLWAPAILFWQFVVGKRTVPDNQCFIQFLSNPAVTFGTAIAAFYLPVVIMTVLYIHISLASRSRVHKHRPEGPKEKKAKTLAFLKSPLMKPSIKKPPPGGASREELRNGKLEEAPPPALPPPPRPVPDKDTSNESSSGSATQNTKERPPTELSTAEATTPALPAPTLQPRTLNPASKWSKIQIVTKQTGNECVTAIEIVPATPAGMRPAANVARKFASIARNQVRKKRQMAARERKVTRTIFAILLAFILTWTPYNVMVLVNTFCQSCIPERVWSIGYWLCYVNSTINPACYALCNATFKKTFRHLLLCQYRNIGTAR
The assay is described as follows: [3H]-NMS competition binding, M4 CHO membranes. Particulars: concentrations well above those required to fully activate M1.

Regarding `CCOC(=O)N1CCC(NCCNC(=O)c2ccccc2)CC1` [VU0184670, ethyl 4-(2-benzamidoethylamino)piperidine-1-carboxylate], in assay [1], the “reduction of [3H]-NMS binding to M2” value was “did not reduce”. In addition, the EC50 (commonly the concentration at which the effect is half-maximal) in assay [2] was 1210 nM. Moreover, in assay [2] (CHO-K1, read-out: E401H mutant Emax), the Emax – broadly, the maximal effect, on the per cent scale that the assay sets – came out at 29.4%. In addition, the “reduction of [3H]-NMS binding to M1” value in assay [3] was “did not reduce”. In addition, in assay [4], the “functional potency and efficacy at EE397/401DD double mutant” value was “decrease the potency and efficacy further toward the levels observed with the triple mutant”. Besides, the “reduction of [3H]-NMS binding to M4” value in assay [5] is listed as “did not reduce”.
